Experimental findings from ChEMBL document CHEMBL1133943, “N-hydroxyl derivatives of guanidine based drugs as enzymatic NO donors” (Bioorg Med Chem Lett, 2001) are described below.

A value given as a limit tells only on which side of the number the result lay.

Common to all, as to assay type: functional
Assay [1] addresses Nitric oxide synthase, inducible (Homo sapiens) (UniProt P35228). Briefly: NO releasing ability of compound measured through formation of nitrite using iNOS (nitric oxide synthases). The method, boiled down: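 Purified iNOS (0.5 unit) incubated with 1 mM substrate in 50 mM HEPES pH 7.4 with 100 µM NADPH, 4 µM FAD, 4 µM FMN, 6 µM BH4, 400 µM DTT, SOD, catalase and 1 mM magnesium acetate; shaken at 37 °C. Quenched with ethanol for ≥1 h at room temperature, then Griess reagent; A548 converted via NaNO2 calibration in enzyme-free mixtures.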

The target of assay [2] is Nitric oxide synthase 1 (Rattus norvegicus) (UniProt P29476). The experiment in a line: NO releasing ability of compound measured through formation of nitrite using nNOS (nitric oxide synthases). The method, boiled down: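 Purified nNOS (0.5 unit) incubated with 1 mM substrate in 50 mM HEPES pH 7.4, 500 µL final volume. Mix held 100 µM NADPH, 4 µM FAD, 4 µM FMN, 6 µM BH4, 400 µM DTT, SOD, catalase, 1 mM CaCl2 and 10 µg/mL CaM; shaken at 37 °C. Ethanol quench, then Griess nitrite read at 548 nm against NaNO2 calibration without enzyme. L-arginine as control.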
Chain of Nitric oxide synthase 1 (Rattus norvegicus) (P29476 whole entry): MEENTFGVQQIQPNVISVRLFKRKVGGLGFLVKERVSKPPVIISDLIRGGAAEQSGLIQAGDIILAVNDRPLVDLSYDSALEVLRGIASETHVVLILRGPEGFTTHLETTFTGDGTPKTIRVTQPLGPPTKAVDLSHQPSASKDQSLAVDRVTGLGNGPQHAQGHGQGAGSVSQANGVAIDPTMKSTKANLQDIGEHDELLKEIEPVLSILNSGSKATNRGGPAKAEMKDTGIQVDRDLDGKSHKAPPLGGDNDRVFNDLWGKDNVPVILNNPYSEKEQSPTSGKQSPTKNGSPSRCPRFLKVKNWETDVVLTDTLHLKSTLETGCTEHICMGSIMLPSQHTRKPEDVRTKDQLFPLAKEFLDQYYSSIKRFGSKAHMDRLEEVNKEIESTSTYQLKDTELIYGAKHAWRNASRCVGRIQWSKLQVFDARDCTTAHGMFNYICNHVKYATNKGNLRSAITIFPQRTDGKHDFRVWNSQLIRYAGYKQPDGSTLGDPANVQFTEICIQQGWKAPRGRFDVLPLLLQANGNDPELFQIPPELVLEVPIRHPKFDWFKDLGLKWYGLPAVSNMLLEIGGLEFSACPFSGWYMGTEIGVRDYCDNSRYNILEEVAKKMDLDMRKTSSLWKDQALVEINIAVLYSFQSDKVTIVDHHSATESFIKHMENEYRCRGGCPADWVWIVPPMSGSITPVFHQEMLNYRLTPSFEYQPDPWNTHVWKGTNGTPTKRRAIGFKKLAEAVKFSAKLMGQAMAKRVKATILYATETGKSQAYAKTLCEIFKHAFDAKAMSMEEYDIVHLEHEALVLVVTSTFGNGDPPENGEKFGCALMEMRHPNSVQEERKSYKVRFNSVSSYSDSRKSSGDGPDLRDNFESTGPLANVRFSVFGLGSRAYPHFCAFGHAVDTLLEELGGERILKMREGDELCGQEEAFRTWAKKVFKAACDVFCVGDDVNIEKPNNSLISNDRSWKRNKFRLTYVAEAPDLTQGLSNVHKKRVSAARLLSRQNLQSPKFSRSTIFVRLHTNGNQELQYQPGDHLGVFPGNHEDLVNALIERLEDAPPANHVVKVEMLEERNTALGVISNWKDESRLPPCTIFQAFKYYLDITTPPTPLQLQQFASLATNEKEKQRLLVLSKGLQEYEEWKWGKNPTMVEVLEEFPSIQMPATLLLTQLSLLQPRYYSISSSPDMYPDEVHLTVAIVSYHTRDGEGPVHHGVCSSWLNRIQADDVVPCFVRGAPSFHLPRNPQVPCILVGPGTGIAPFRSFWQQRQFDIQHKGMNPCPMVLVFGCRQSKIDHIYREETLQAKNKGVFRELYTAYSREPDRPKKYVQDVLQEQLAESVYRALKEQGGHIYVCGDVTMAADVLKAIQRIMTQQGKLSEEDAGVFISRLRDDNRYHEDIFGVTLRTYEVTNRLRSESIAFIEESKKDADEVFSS

The target of assay [3] is Nitric oxide synthase 1 (Homo sapiens) (UniProt P29475). Briefly: NO releasing ability of compound measured through formation of nitrite using neuronal nitric oxide synthase. The method, boiled down:
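Incubation with nNOS (0.5 unit) in 50 mM HEPES pH 7.4 at 37 °C, shaken. Mixture: 1 mM substrate, 100 µM NADPH, 4 µM FAD, 4 µM FMN, 6 µM BH4, 400 µM DTT, 100 units SOD, 50 units catalase, 1 mM CaCl2, 10 µg/mL calmodulin. Quenched with ethanol, ≥1 h at room temperature, then Griess reagent, A548. Nitrite is quantified against NaNO2 standards made in enzyme-free mixtures. L-arginine is the reference substrate.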

Assay [4] in a line: Effect of incubation conditions on the formation of NO2 from the oxidation of compound in the presence of NO2-L-Arg. The method, boiled down: (§1)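 Base NOS reaction varied by component: 1 mM substrate, 50 mM HEPES pH 7.4, 100 µM NADPH, 4 µM FAD, 4 µM FMN, 6 µM BH4, 400 µM DTT, SOD, catalase, 0.5 unit NOS, shaken at 37 °C for the indicated time. Nitrite determined by Griess reaction after ethanol quench, absorbance 548 nm, with NaNO2 calibration curves lacking enzyme.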

Assay [5] in a line: Effect of incubation conditions on the formation of NO2 from the oxidation of compound in the presence of nNOS. The method, boiled down: as §1
Assay [6] in a line: Effect of incubation conditions on the formation of NO2 from the oxidation of compound in the presence of complete system. The method, boiled down:
as §1

Assay [7] can be described thus: Effect of incubation conditions on the formation of NO2 from the oxidation of compound in the presence of BH4. The method, boiled down:
as §1

Assay [8] in a line: Effect of incubation conditions on the formation of NO2 from the oxidation of compound in the presence of NADPH. The method, boiled down: as §1

Chain of Nitric oxide synthase, inducible (Homo sapiens) (P35228 whole entry): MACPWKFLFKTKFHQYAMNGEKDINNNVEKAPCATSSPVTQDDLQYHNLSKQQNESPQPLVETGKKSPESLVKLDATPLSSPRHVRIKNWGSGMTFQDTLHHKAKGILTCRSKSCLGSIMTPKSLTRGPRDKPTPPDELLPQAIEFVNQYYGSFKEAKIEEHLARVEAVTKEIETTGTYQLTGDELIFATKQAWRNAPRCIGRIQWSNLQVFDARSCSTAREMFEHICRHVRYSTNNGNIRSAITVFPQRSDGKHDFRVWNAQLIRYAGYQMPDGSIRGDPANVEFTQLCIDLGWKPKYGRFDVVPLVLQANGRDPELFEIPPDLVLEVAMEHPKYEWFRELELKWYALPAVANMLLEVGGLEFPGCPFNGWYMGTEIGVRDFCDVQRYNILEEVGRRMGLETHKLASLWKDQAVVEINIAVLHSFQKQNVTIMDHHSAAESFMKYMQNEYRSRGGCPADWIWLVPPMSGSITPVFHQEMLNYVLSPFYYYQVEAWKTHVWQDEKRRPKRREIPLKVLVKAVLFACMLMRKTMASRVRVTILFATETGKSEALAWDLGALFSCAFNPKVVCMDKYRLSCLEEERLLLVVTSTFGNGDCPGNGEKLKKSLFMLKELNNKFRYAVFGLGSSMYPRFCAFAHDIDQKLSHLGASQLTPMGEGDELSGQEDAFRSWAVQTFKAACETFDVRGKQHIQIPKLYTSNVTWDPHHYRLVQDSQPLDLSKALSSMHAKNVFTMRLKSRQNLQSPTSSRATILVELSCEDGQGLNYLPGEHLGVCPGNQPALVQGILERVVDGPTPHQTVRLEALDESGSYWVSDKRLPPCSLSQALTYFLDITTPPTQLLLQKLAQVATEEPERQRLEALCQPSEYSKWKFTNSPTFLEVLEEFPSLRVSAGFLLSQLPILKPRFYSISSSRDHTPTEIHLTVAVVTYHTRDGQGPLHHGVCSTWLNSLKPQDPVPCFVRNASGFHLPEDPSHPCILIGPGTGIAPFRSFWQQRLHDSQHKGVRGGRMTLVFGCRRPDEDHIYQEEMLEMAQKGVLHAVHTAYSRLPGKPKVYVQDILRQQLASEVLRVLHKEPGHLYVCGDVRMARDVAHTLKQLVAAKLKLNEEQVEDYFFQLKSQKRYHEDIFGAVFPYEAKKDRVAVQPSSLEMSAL
Chain of Nitric oxide synthase 1 (Homo sapiens) (P29475 whole entry): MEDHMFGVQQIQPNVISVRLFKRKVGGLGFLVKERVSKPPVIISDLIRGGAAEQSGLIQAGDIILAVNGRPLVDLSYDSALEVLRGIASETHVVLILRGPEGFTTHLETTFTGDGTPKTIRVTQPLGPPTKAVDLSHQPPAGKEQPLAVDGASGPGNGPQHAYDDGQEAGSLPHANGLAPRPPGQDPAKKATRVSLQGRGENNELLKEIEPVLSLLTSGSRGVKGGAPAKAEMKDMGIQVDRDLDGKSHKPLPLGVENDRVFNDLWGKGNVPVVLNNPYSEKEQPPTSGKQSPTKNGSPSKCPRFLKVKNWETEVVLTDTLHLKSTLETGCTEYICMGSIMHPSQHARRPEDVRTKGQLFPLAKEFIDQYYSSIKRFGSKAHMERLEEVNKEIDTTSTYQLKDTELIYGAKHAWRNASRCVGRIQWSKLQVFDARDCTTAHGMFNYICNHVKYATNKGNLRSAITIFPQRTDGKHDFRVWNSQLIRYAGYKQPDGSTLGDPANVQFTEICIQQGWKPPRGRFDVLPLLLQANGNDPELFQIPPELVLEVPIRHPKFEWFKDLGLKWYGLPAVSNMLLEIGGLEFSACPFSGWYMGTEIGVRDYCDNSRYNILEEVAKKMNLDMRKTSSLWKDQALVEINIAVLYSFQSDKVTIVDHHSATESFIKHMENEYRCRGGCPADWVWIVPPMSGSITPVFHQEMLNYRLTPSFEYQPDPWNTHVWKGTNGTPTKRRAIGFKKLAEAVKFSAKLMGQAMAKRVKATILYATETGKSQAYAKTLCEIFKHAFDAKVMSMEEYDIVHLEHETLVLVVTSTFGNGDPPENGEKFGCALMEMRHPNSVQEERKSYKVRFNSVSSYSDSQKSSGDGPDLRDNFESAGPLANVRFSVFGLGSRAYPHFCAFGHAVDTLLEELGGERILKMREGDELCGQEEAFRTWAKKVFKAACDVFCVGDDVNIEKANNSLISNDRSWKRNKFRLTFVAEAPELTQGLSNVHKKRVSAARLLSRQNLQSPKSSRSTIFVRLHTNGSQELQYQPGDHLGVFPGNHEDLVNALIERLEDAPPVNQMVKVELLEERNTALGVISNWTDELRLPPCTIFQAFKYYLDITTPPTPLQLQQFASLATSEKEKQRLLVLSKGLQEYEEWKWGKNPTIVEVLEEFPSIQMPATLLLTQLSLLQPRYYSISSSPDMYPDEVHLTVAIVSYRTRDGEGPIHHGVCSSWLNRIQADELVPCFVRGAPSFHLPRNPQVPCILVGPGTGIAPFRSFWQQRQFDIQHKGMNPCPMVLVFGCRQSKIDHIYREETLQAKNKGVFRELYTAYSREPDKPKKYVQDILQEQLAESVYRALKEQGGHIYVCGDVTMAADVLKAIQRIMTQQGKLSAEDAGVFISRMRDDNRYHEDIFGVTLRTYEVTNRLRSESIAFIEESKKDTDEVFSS

For `N/C(=N\O)NCCN1CCCCCCC1`, the Activity in assay [1] is 0.2 µM; in assay [2] it was 0.3 µM.

For the compound `N=C(N)NCCN1CCCCCCC1`, the Activity in assay [1] and in assay [2] was below 0.1 µM in each case.

`N=C(N)NCC1COC2(CCCCC2)O1` (stereo not drawn): the Activity in assay [1] and in assay [2] was below 0.1 µM in each case.

As for `N=C(N)NCC1COc2ccccc2O1` (stereo not drawn), the Activity in assay [1] and in assay [2] was below 0.1 µM throughout.

Consider `N=C(N)NCCC[C@H](N)C(=O)O`, for which, in assay [3], the Activity was found to be 14.5 µM.

Regarding `N/C(=N/CC1COC2(CCCCC2)O1)NO` (stereo not drawn), the Activity is 1.6 µM in assay [1] and 1.2 µM in assay [2]. Besides, the residual activity in assay [4] was 50%; in assay [5] it was below 2%; in assay [6], 100%; in assay [7] it was 30%; in assay [8] it was 18%.

Turning to `N/C(=N/CC1COc2ccccc2O1)NO` (stereo not drawn), the Activity in assay [1] was determined as 0.9 µM; in assay [2], 0.8 µM.

One may read the residual activity as what remains of the control signal, in per cent.
